Measurements published in ChEMBL document CHEMBL4689842, “EUbOPEN Chemogenomics Library wave 1” (2021).

Tested on: U2OS
Assay: Multiplex assay against U2OS
Type: toxicity, cell-based
Conditions: human
In short: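 Tubulin, mitochondrial-mass and membrane-permeability phenotypes are per cents of healthy-nucleus cells. Cells were gated by CellPathfinder machine learning into Hoechst high-intensity objects or normal cells, normal cells into healthy, pyknosed or fragmented nuclei, and pyknosed cells into mitotic or apoptotic. Before that, live cells stained at seeding with Hoechst33342, BioTracker Green Microtubule Cytoskeleton Dye, MitoTracker Red and Annexin V Alexa Fluor 680 were imaged on a CQ1 microscope at 37°C and 5% CO2 after compound addition.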

[1] = 12 h, 1 µM, compound concentration 1 uM, replicate 1
[2] = 12 h, 1 µM, compound concentration 1 uM, replicate 2
[3] = 12 h, 10 µM, compound concentration 10 uM, replicate 1
[4] = 12 h, 10 µM, compound concentration 10 uM, replicate 2
[5] = 24 h, 1 µM, compound concentration 1 uM, replicate 1
[6] = 24 h, 1 µM, compound concentration 1 uM, replicate 2
[7] = 24 h, 10 µM, compound concentration 10 uM, replicate 1
[8] = 24 h, 10 µM, compound concentration 10 uM, replicate 2
[9] = 48 h, 1 µM, compound concentration 1 uM, replicate 1
[10] = 48 h, 1 µM, compound concentration 1 uM, replicate 2
[11] = 48 h, 10 µM, compound concentration 10 uM, replicate 1
[12] = 48 h, 10 µM, compound concentration 10 uM, replicate 2

## O=C1N/C(=N/c2ccccc2F)S/C1=C\c1ccc(C(=O)O)cc1
[1]
  Population Apoptotic (%): 33%
  Population Fragmented Nuclei (%): 8%
  Population Healthy Nuclei (%): 85%
  Population Hoechst High Intensity Objects (%): 9%
  Population Membrane Permeable-Phenotype (%): 6%
  Population Mitochondria Different-Phenotype (%): 10%
  Population Mitotic Cells (%): 66%
  Population Normal (%): 90%
  Population Pyknosed Nuclei (%): 5%
  Population Tubulin-Different-Phenotype (%): 7%
  Total Cell Count: 130
[2]
  Population Apoptotic (%): 0%
  Population Fragmented Nuclei (%): 3%
  Population Healthy Nuclei (%): 92%
  Population Hoechst High Intensity Objects (%): 8%
  Population Mitochondria Different-Phenotype (%): 16%
  Population Mitotic Cells (%): 100%
  Population Normal (%): 91%
  Population Pyknosed Nuclei (%): 3%
  Population Tubulin-Different-Phenotype (%): 24%
  Total Cell Count: 66
[3]
  Population Apoptotic (%): 25%
  Population Fragmented Nuclei (%): 8%
  Population Healthy Nuclei (%): 82%
  Population Hoechst High Intensity Objects (%): 5%
  Population Membrane Permeable-Phenotype (%): 6%
  Population Mitochondria Different-Phenotype (%): 15%
  Population Mitotic Cells (%): 75%
  Population Normal (%): 94%
  Population Pyknosed Nuclei (%): 8%
  Population Tubulin-Different-Phenotype (%): 8%
  Total Cell Count: 175
[4]
  Population Apoptotic (%): 44%
  Population Fragmented Nuclei (%): 4%
  Population Healthy Nuclei (%): 81%
  Population Hoechst High Intensity Objects (%): 8%
  Population Membrane Permeable-Phenotype (%): 1%
  Population Mitochondria Different-Phenotype (%): 9%
  Population Mitotic Cells (%): 55%
  Population Normal (%): 91%
  Population Pyknosed Nuclei (%): 14%
  Population Tubulin-Different-Phenotype (%): 9%
  Total Cell Count: 59
[5]
  Population Apoptotic (%): 33%
  Population Fragmented Nuclei (%): 9%
  Population Healthy Nuclei (%): 81%
  Population Membrane Permeable-Phenotype (%): 4%
  Population Mitochondria Different-Phenotype (%): 6%
  Population Mitotic Cells (%): 66%
  Population Pyknosed Nuclei (%): 8%
  Population Tubulin-Different-Phenotype (%): 4%
  Total Cell Count: 131
[6]
  Population Apoptotic (%): 0%
  Population Fragmented Nuclei (%): 7%
  Population Healthy Nuclei (%): 85%
  Population Hoechst High Intensity Objects (%): 5%
  Population Membrane Permeable-Phenotype (%): 5%
  Population Mitochondria Different-Phenotype (%): 10%
  Population Mitotic Cells (%): 100%
  Population Normal (%): 94%
  Population Pyknosed Nuclei (%): 7%
  Population Tubulin-Different-Phenotype (%): 23%
  Total Cell Count: 69
[7]
  Population Apoptotic (%): 20%
  Population Fragmented Nuclei (%): 6%
  Population Healthy Nuclei (%): 85%
  Population Hoechst High Intensity Objects (%): 3%
  Population Membrane Permeable-Phenotype (%): 4%
  Population Mitochondria Different-Phenotype (%): 10%
  Population Mitotic Cells (%): 80%
  Population Normal (%): 96%
  Population Pyknosed Nuclei (%): 8%
  Population Tubulin-Different-Phenotype (%): 5%
  Total Cell Count: 234
[8]
  Population Apoptotic (%): 60%
  Population Fragmented Nuclei (%): 5%
  Population Healthy Nuclei (%): 88%
  Population Hoechst High Intensity Objects (%): 5%
  Population Membrane Permeable-Phenotype (%): 2%
  Population Mitochondria Different-Phenotype (%): 6%
  Population Mitotic Cells (%): 40%
  Population Normal (%): 94%
  Population Pyknosed Nuclei (%): 5%
  Population Tubulin-Different-Phenotype (%): 16%
  Total Cell Count: 73
[9]
  Population Apoptotic (%): 27%
  Population Healthy Nuclei (%): 86%
  Population Hoechst High Intensity Objects (%): 1%
  Population Membrane Permeable-Phenotype (%): 1%
  Population Mitochondria Different-Phenotype (%): 14%
  Population Mitotic Cells (%): 72%
  Population Normal (%): 98%
  Population Pyknosed Nuclei (%): 6%
  Population Tubulin-Different-Phenotype (%): 6%
  Total Cell Count: 134
[10]
  Population Apoptotic (%): 0%
  Population Fragmented Nuclei (%): 6%
  Population Healthy Nuclei (%): 92%
  Population Hoechst High Intensity Objects (%): 5%
  Population Membrane Permeable-Phenotype (%): 7%
  Population Mitochondria Different-Phenotype (%): 16%
  Population Mitotic Cells (%): 100%
  Population Normal (%): 94%
  Population Pyknosed Nuclei (%): 1%
  Population Tubulin-Different-Phenotype (%): 23%
  Total Cell Count: 76
[11]
  Population Apoptotic (%): 21%
  Population Healthy Nuclei (%): 90%
  Population Membrane Permeable-Phenotype (%): 2%
  Population Mitochondria Different-Phenotype (%): 14%
  Population Mitotic Cells (%): 78%
  Population Pyknosed Nuclei (%): 5%
  Population Tubulin-Different-Phenotype (%): 5%
  Total Cell Count: 338
[12]
  Population Apoptotic (%): 22%
  Population Fragmented Nuclei (%): 4%
  Population Healthy Nuclei (%): 83%
  Population Hoechst High Intensity Objects (%): 2%
  Population Membrane Permeable-Phenotype (%): 6%
  Population Mitochondria Different-Phenotype (%): 9%
  Population Mitotic Cells (%): 77%
  Population Normal (%): 97%
  Population Pyknosed Nuclei (%): 12%
  Population Tubulin-Different-Phenotype (%): 22%
  Total Cell Count: 105
